# Laboratory results published in ChEMBL document CHEMBL3526049 (Drug Metab Dispos, 2012).
# Assays:
# Type in all cases: ADME, organism-based
# [1] = Half life in MRP2-deficient Wistar rat at 5 mg/kg, po by LC-MS/MS analysis; set-up: dose 5 mg/kg, route oral; conditions: in vivo
# Procedure, shortened: (§1)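 Male Wistar wild-type rats and Mrp2-deficient TR⁻ rats with femoral artery and vein cannulas. Sulfasalazine given as an iv bolus (5 mg/kg, water at pH 9–10) and by oral gavage, each followed by arterial plasma sampling over 24 h. Sulfasalazine and sulfapyridine measured by LC-MS/MS; noncompartmental parameters; mean ± S.D., n = 3.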
# [2] = Volume of distribution at steady state in wild-type Sprague-Dawley rat at 5 mg/kg, iv by LC-MS/MS analysis; set-up: dose 5 mg/kg, route intravenous; conditions: in vivo, read-out: Vdss
# Procedure, shortened: (§2)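 Male Sprague-Dawley knockout rats or wild-type rats matched for age and weight, with femoral artery and vein cannulas. Crossover design: sulfasalazine 5 mg/kg iv bolus (water, pH 9–10) on day 0, then 20 mg/kg oral gavage (0.5% carboxymethyl cellulose in PBS, pH 7.4) on day 3. Arterial plasma collected 0–24 h. Sulfasalazine and sulfapyridine measured by LC-MS/MS; noncompartmental parameters; mean ± S.D., n = 4 to 8.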
# [3] = Half life in MRP2-deficient Wistar rat at 5 mg/kg, iv by LC-MS/MS analysis; set-up: dose 5 mg/kg, route intravenous; conditions: in vivo; procedure, shortened: as §1
# [4] = Clearance in wild-type Sprague-Dawley rat at 5 mg/kg, iv by LC-MS/MS analysis; set-up: dose 5 mg/kg, route intravenous; conditions: in vivo
# Procedure, shortened: (§3)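 Male Sprague-Dawley knockout or age/weight-matched wild-type rats with femoral artery and vein cannulas. Crossover design: day 0 i.v. bolus 5 mg/kg sulfasalazine in water at pH 9–10, then day 3 gavage 20 mg/kg in 0.5% carboxymethyl cellulose/PBS pH 7.4. Arterial plasma was sampled to 24 h. Sulfasalazine and sulfapyridine were measured by LC-MS/MS (1–5000 ng/ml). Parameters are noncompartmental; n = 4–8, mean ± S.D.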
# [5] = Half life in wild-type Sprague-Dawley rat at 20 mg/kg, po by LC-MS/MS analysis; set-up: dose 20 mg/kg, route oral; conditions: in vivo; procedure, shortened: as §2
# [6] = Oral bioavailability in MRP2 knockout Sprague-Dawley rat at 20 mg/kg by LC-MS/MS analysis; conditions: in vivo; procedure, shortened: as §2
# [7] = Clearance in MRP2-deficient Wistar rat at 5 mg/kg, iv by LC-MS/MS analysis; set-up: dose 5 mg/kg, route intravenous; conditions: in vivo
# Procedure, shortened: (§4)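 Male Wistar wild-type or Mrp2-deficient TR⁻ rats with femoral artery and vein cannulas. Sulfasalazine was given as a 5 mg/kg i.v. bolus and as a 20 mg/kg oral dose. Arterial plasma was sampled to 24 h and analysed for parent and sulfapyridine by LC-MS/MS. Noncompartmental parameters; n = 3, mean ± S.D.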
# [8] = Cmax in MDR1A knockout Sprague-Dawley rat at 20 mg/kg, po by LC-MS/MS analysis; set-up: dose 20 mg/kg, route oral; conditions: in vivo; procedure, shortened: as §3
# [9] = AUC (infinity) in wild-type Sprague-Dawley rat at 5 mg/kg, iv by LC-MS/MS analysis; set-up: time infinity, dose 5 mg/kg, route intravenous; conditions: plasma; procedure, shortened: as §3
# [10] = AUC (infinity) in wild-type Sprague-Dawley rat at 20 mg/kg, po by LC-MS/MS analysis; set-up: time infinity, dose 20 mg/kg, route oral; conditions: plasma; procedure, shortened: as §3
# [11] = Tmax in BCRP knockout Sprague-Dawley rat at 20 mg/kg, po by LC-MS/MS analysis; set-up: dose 20 mg/kg, route oral; conditions: in vivo
# Procedure, shortened: (§5)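 Male Sprague-Dawley rats (knockout or wild type, matched for age and weight) with femoral artery and vein cannulas, recovered ≥2 days. In an i.v./oral crossover with a 3-day washout, sulfasalazine was given by oral gavage at 20 mg/kg in 0.5% carboxymethyl cellulose/PBS pH 7.4. Arterial plasma was sampled 0–24 h and analysed by LC-MS/MS (1–5000 ng/ml). Noncompartmental analysis; n = 4 to 8.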
# [12] = AUC (infinity) in BCRP knockout Sprague-Dawley rat at 20 mg/kg, po by LC-MS/MS analysis; set-up: time infinity, dose 20 mg/kg, route oral; conditions: plasma; procedure, shortened: as §3
# [13] = Cmax in BCRP knockout Sprague-Dawley rat at 20 mg/kg, po by LC-MS/MS analysis; set-up: dose 20 mg/kg, route oral; conditions: in vivo; procedure, shortened: as §3
# [14] = Tmax in wild-type Wistar rat at 5 mg/kg, po by LC-MS/MS analysis; set-up: dose 5 mg/kg, route oral; conditions: in vivo
# [15] = Tmax in MRP2-deficient Wistar rat at 5 mg/kg, po by LC-MS/MS analysis; set-up: dose 5 mg/kg, route oral; conditions: in vivo
# [16] = Oral bioavailability in wild-type Wistar rat at 5 mg/kg by LC-MS/MS analysis; conditions: in vivo; procedure, shortened: as §1
# [17] = AUC (infinity) in MRP2-deficient Wistar rat at 5 mg/kg, po by LC-MS/MS analysis; set-up: time infinity, dose 5 mg/kg, route oral; conditions: plasma
# [18] = Half life in MRP2 knockout Sprague-Dawley rat at 20 mg/kg, po by LC-MS/MS analysis; set-up: dose 20 mg/kg, route oral; conditions: in vivo; procedure, shortened: as §2
# [19] = Cmax in MRP2 knockout Sprague-Dawley rat at 20 mg/kg, po by LC-MS/MS analysis; set-up: dose 20 mg/kg, route oral; conditions: in vivo; procedure, shortened: as §3
# [20] = Half life in wild-type Sprague-Dawley rat at 5 mg/kg, iv by LC-MS/MS analysis; set-up: dose 5 mg/kg, route intravenous; conditions: in vivo; procedure, shortened: as §2
# [21] = Volume of distribution at steady state in MRP2 knockout Sprague-Dawley rat at 5 mg/kg, iv by LC-MS/MS analysis; set-up: dose 5 mg/kg, route intravenous; conditions: in vivo, read-out: Vdss; procedure, shortened: as §2
# [22] = Oral bioavailability in wild-type Sprague-Dawley rat at 20 mg/kg by LC-MS/MS analysis; conditions: in vivo; procedure, shortened: as §2
# [23] = Volume of distribution at steady state in BCRP knockout Sprague-Dawley rat at 5 mg/kg, iv by LC-MS/MS analysis; set-up: dose 5 mg/kg, route intravenous; conditions: in vivo, read-out: Vdss; procedure, shortened: as §2
# [24] = Half life in MDR1A knockout Sprague-Dawley rat at 20 mg/kg, po by LC-MS/MS analysis; set-up: dose 20 mg/kg, route oral; conditions: in vivo; procedure, shortened: as §2
# [25] = Oral bioavailability in MDR1A knockout Sprague-Dawley rat at 20 mg/kg by LC-MS/MS analysis; conditions: in vivo; procedure, shortened: as §2
# [26] = Clearance in MRP2 knockout Sprague-Dawley rat at 5 mg/kg, iv by LC-MS/MS analysis; set-up: dose 5 mg/kg, route intravenous; conditions: in vivo; procedure, shortened: as §3
# [27] = Oral bioavailability in BCRP knockout […]; conditions: in vivo
# [28] = Volume of distribution at steady state in wild-type Wistar rat at 5 mg/kg, iv by LC-MS/MS analysis; set-up: dose 5 mg/kg, route intravenous; conditions: in vivo, read-out: Vdss; procedure, shortened: as §1
# [29] = AUC (infinity) in MDR1A knockout Sprague-Dawley rat at 5 mg/kg, iv by LC-MS/MS analysis; set-up: time infinity, dose 5 mg/kg, route intravenous; conditions: plasma; procedure, shortened: as §3
# [30] = Cmax in wild-type Sprague-Dawley rat at 20 mg/kg, po by LC-MS/MS analysis; set-up: dose 20 mg/kg, route oral; conditions: in vivo; procedure, shortened: as §3
# [31] = Oral bioavailability in MRP2-deficient Wistar rat at 5 mg/kg by LC-MS/MS analysis; conditions: in vivo; procedure, shortened: as §1
# [32] = Clearance in wild-type Wistar rat at 5 mg/kg, iv by LC-MS/MS analysis; set-up: dose 5 mg/kg, route intravenous; conditions: in vivo; procedure, shortened: as §4
# [33] = Half life in MDR1A knockout Sprague-Dawley rat at 5 mg/kg, iv by LC-MS/MS analysis; set-up: dose 5 mg/kg, route intravenous; conditions: in vivo; procedure, shortened: as §2
# [34] = Tmax in wild-type Sprague-Dawley rat at 20 mg/kg, po by LC-MS/MS analysis; set-up: dose 20 mg/kg, route oral; conditions: in vivo; procedure, shortened: as §5
# [35] = AUC (infinity) in MRP2 knockout Sprague-Dawley rat at 20 mg/kg, po by LC-MS/MS analysis; set-up: time infinity, dose 20 mg/kg, route oral; conditions: plasma; procedure, shortened: as §3
# [36] = Volume of distribution at steady state in MRP2-deficient Wistar rat at 5 mg/kg, iv by LC-MS/MS analysis; set-up: dose 5 mg/kg, route intravenous; conditions: in vivo, read-out: Vdss; procedure, shortened: as §1
# [37] = AUC (infinity) in BCRP knockout Sprague-Dawley rat at 5 mg/kg, iv by LC-MS/MS analysis; set-up: time infinity, dose 5 mg/kg, route intravenous; conditions: plasma; procedure, shortened: as §3
structure (smiles),measurement,setting,value
O=C(O)c1cc(/N=N/c2ccc(S(=O)(=O)Nc3ccccn3)cc2)ccc1O [SULFASALAZINE],half-life,[1],138 min
same,Vd,[2],0.168 L/kg
same,half-life,[3],240 min
same,clearance,[4],10.4 mL/min/kg
same,half-life,[5],156 min
same,bioavailability,[6],4%
same,clearance,[7],10.9 mL/min/kg
same,Cmax,[8],213 ng/mL
same,AUC(0-inf),[9],8400 ng·h/mL
same,AUC(0-inf),[10],562 ng·h/mL
same,Tmax,[11],36 min
same,AUC(0-inf),[12],13100 ng·h/mL
same,Cmax,[13],3870 ng/mL
same,Tmax,[14],30 min
same,Tmax,[15],15 min
same,bioavailability,[16],3.8%
same,AUC(0-inf),[17],462 ng·h/mL
same,half-life,[18],228 min
same,Cmax,[19],320 ng/mL
same,half-life,[20],96 min
same,Vd,[21],1.3 L/kg
same,bioavailability,[22],1.4%
same,Vd,[23],0.408 L/kg
same,half-life,[24],138 min
same,bioavailability,[25],2.8%
same,clearance,[26],22 mL/min/kg
same,bioavailability,[27],37%
same,Vd,[28],0.244 L/kg
same,AUC(0-inf),[29],6260 ng·h/mL
same,Cmax,[30],185 ng/mL
same,bioavailability,[31],1.5%
same,clearance,[32],6.8 mL/min/kg
same,half-life,[33],60 min
same,Tmax,[34],15 min
same,AUC(0-inf),[35],635 ng·h/mL
same,Vd,[36],0.839 L/kg
same,AUC(0-inf),[37],10700 ng·h/mL
